Calls of active or inactive are those of the source. No cut-off for these calls is given here.
Columns and labels:
[1] = tested on: Trypanosoma brucei brucei; experiment: Antitrypanosomal activity against bloodstream form of Trypanosoma brucei brucei AnTat1.1A assessed as inhibition of growth in log phase at 1 uM after 48 hrs by Cell Titer Blue end-point assay; format: functional
Summary of the method: (§1)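 Log-phase bloodstream-form cells were seeded at 1×10^5 cells/mL and exposed to compound at a single concentration (0.2% DMSO) for 48 h (4 doublings). AnTat1.1A cells were grown in HMI-9 with 10% FBS and 10% Serum Plus. 90-13 cells were grown in HMI-9 with G418 (2.5 μg/mL) and hygromycin B (5 μg/mL). Cells were pelleted and incubated 3 h at 37°C with CellTiter-Blue. Fluorescence was read at 560/590 nm, background-subtracted and normalized to DMSO controls.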

[2] = tested on: Trypanosoma brucei brucei; experiment: Antitrypanosomal activity against bloodstream form of Trypanosoma brucei brucei Lister 427 90-13 assessed as inhibition of growth in log phase at 10 uM after 48 hrs by Cell Titer Blue end-point assay; format: functional; conditions: Lister 427 90-13, 48 h; summary of the method: as §1
[3] = tested on: Trypanosoma brucei brucei; experiment: Antitrypanosomal activity against bloodstream form of Trypanosoma brucei brucei AnTat1.1A assessed as inhibition of growth in log phase at 10 uM after 48 hrs by Cell Titer Blue end-point assay; format: functional; summary of the method: as §1
[4] = tested on: Trypanosoma brucei brucei; experiment: Antitrypanosomal activity against bloodstream form of Trypanosoma brucei brucei Lister 427 90-13 assessed as inhibition of growth in log phase at 1 uM after 48 hrs by Cell Titer Blue end-point assay; format: functional; conditions: Lister 427 90-13, 48 h; summary of the method: as §1
MOLT-4 = experiment: Cytotoxicity against human MOLT4 cells assessed as inhibition of cell growth after 4 days by Cell Titer Blue end-point assay; format: cell-based; conditions: MOLT-4, 96 h
Summary of the method: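 MOLT-4 cells in RPMI 1640 with 20% FBS were seeded at 5×10^4 cells/mL and grown 24 h before inhibitor was added. There were 8 concentrations in triplicate, spanning 50 nM to 30 μM final. Treatment lasted 4 days, then CTB was added for 3 h at 37°C. Fluorescence was read at 560Ex/590Em, with cell-free background subtracted and DMSO-only wells taken as 100%. EC50 was fitted from inhibition curves.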

[5] = tested on: Trypanosoma brucei brucei; experiment: Antitrypanosomal activity against bloodstream form of Trypanosoma brucei brucei assessed as inhibition of growth in log phase at 1 uM after 48 hrs by Cell Titer Blue end-point assay; conditions: read-out: GI
[6] = tested on: Trypanosoma brucei rhodesiense; experiment: Antitrypanosomal activity against bloodstream form of Trypanosoma brucei rhodesiense YTat1.1 assessed as inhibition of growth in log phase after 48 hrs by Cell Titer Blue end-point assay; format: functional, organism-based; conditions: YTat1.1, 48 h
Summary of the method: (§2)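 Dose-response: at least 8 final concentrations (50 nM–8 μM, 0.2% DMSO), each in triplicate, on log-phase bloodstream-form cells at 1×10^5 cells/mL. Incubation was 48 h at 37°C, 5% CO2, followed by a 3 h CellTiter-Blue fluorescence read with background subtracted. EC50 was derived from inhibition curves. YTat1.1 was culture-adapted from rat blood in HMI-9 with FBS and Serum Plus; its data come from 2–3 independent experiments. 90-13 was grown in HMI-9 with G418 and hygromycin B.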

[7] = Selectivity ratio of EC50 for human MOLT4 cells to EC50 for bloodstream form of Trypanosoma brucei rhodesiense YTat1.1; format: ADME, cell-based, MOLT-4; conditions: read-out: Ratio EC50
Summary of the method: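 Ratio of MOLT-4 EC50 to YTat1.1 EC50. MOLT-4 cells were grown in RPMI 1640 with 20% FBS, seeded at 5×10^4 cells/mL and grown 24 h before compound was added. Treatment used 8 triplicate concentrations between 50 nM and 30 μM for 4 days, followed by a 3 h CellTiter-Blue read at 37°C. The parasite EC50 came from a 48 h CellTiter-Blue dose-response (50 nM–8 μM).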

Trypanosoma brucei = experiment: Inhibition of NH3-AU1 epitope-tagged recombinant Trypanosoma brucei AUK1 expressed in procyclic form trypanosome AnTat1.1 assessed as decrease in myelin basic protein phosphorylation at 500 nM preincubated for 5 mins by pull down assay in presence of [gamma-32P]ATP
Summary of the method: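 AU1-tagged TbAUK1 came from procyclic AnTat1.1 cells pretreated with 16 μM MG132 for 3 h. Lysate was pre-cleared and immunoprecipitated overnight at 4°C on AU1 beads. Bead kinase was mixed with 160 μg myelin basic protein in Hepes/KCl/NaF/MgCl2/DTT buffer, pH 7.4, with drug preincubated 5 min. Reactions were started with 8 μM ATP plus [γ-32P]ATP and run 30 min at 30°C. Products were read by SDS-PAGE autoradiography.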

[8] = tested on: Trypanosoma brucei brucei; experiment: Antitrypanosomal activity against bloodstream form of Trypanosoma brucei brucei Lister 427 90-13 assessed as inhibition of growth in log phase after 48 hrs by Cell Titer Blue end-point assay; format: functional, organism-based; conditions: Lister 427 90-13, 48 h; summary of the method: as §2
[9] = Selectivity ratio of EC50 for human MOLT4 cells to EC50 for bloodstream form of Trypanosoma brucei brucei Lister 427 90-13; format: ADME, cell-based, MOLT-4; conditions: read-out: Ratio EC50
Summary of the method: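 The ratio is MOLT-4 EC50 over T. b. brucei 90-13 EC50. BF 90-13 cells in HMI-9 with G418 and hygromycin B were seeded at 1×10^5 cells/mL and exposed 48 h to 8 concentrations (50 nM–8 μM final, 0.2% DMSO) in triplicate. MOLT-4 cells were treated 4 days. Both were read by CTB fluorescence, with EC50 fitted from inhibition curves.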

Compound	inhibition at 1 µM [1] [%]	inhibition at 10 µM [2] [%]	inhibition at 10 µM [3] [%]	inhibition at 1 µM [4] [%]	EC50 (MOLT-4) [µM]	inhibition of growth at 1 µM [5] [%]	EC50 [6] [µM]	selectivity ratio [7]	inhibition (Trypanosoma brucei)	EC50 [8] [µM]	selectivity ratio [9]
CN1CCN(c2ccc(C(=O)Nc3n[nH]c4c3CN(C(=O)Cc3ccc(F)c(F)c3)C4)cc2)CC1	18	53	98	29							
Cc1ccc(C(C)C(=O)N2Cc3[nH]nc(NC(=O)c4ccc(N5CCN(C)CC5)cc4)c3C2)cc1 (racemic)	19	100	100	19	5.48	> 60	0.86	6.4			
COC(C(=O)N1Cc2[nH]nc(NC(=O)c3ccc(N4CCN(C)CC4)cc3)c2C1)c1ccccc1 (racemic)	77	25	97	15	4.13	> 60	0.61	6.8			
CCS(=O)(=O)Nc1ccc2c(c1)/C(=C(/Nc1ccc(CN3CCCCC3)cc1)c1ccccc1)C(=O)N2									Active		
CN1CCN(c2ccc(C(=O)Nc3n[nH]c4c3CN(C(=O)Cc3cc(F)cc(F)c3)C4)cc2)CC1	98	99	98	37	0.63	> 60	0.91	0.7		0.59	
CN1CCN(c2ccc(C(=O)Nc3n[nH]c4c3CN(C(=O)c3ccccc3)C4)cc2)CC1					0.54				inactive	11.1	0.05
CN1CCN(c2ccc(C(=O)Nc3n[nH]c4c3CN(C(=O)CC3CC(=O)c5ccccc53)C4)cc2)CC1 (racemic)	34	35	79	27							
CN1CCN(c2ccc(C(=O)Nc3n[nH]c4c3CN(C(=O)Cc3c(F)cc(F)cc3F)C4)cc2)CC1	23	72	100	41							
CO[C@@H](C(=O)N1Cc2[nH]nc(NC(=O)c3ccc(N4CCN(C)CC4)cc3)c2C1)c1ccccc1 [DANUSERTIB]							0.15		Active	0.6	
CN1CCN(c2ccc(C(=O)Nc3n[nH]c4c3CN(C(=O)Nc3ccccc3)C4)cc2)CC1					3.55				Active	6.1	0.58
CN1CCN(c2ccc(C(=O)Nc3n[nH]c4c3CN(C(=O)Cc3cccc(Cl)c3)C4)cc2)CC1	35	98	98	33	4	> 60	0.58	6.9		0.85	
CC(C)C(C(=O)N1Cc2[nH]nc(NC(=O)c3ccc(N4CCN(C)CC4)cc3)c2C1)c1ccccc1 (racemic)	99	100	99	62		> 60	0.4	6.3		0.67	
CN1CCN(c2ccc(C(=O)Nc3n[nH]c4c3CN(C(=O)Cc3ccc(F)cc3F)C4)cc2)CC1	6	62	98	40							
Cc1[nH]c2ccccc2c1CC(=O)N1Cc2[nH]nc(NC(=O)c3ccc(N4CCN(C)CC4)cc3)c2C1	62	63	98	34		> 60	1.2	1			
CN1CCN(c2ccc(C(=O)Nc3n[nH]c4c3CN(C(=O)Cc3c(F)ccc(F)c3F)C4)cc2)CC1	52	77	98	14	2.22	> 60	0.32	6.9			
CCc1cccc(CC)c1NC(=O)N1Cc2[nH]nc(NC(=O)c3ccc(N4CCN(C)CC4)cc3)c2C1 [PHA-680632]					0.22		1.25		Active	4	
Cc1ccc(S(=O)(=O)N2Cc3[nH]nc(NC(=O)c4ccc(N5CCN(C)CC5)cc4)c3C2)cc1					0.94				Active	5.7	0.16
CN1CCN(c2ccc(C(=O)Nc3n[nH]c4c3CN(C(=O)Cc3cccc5ccccc35)C4)cc2)CC1	82	100	98	26	14.2	> 60	0.61	23			
CN1CCN(c2ccc(C(=O)Nc3n[nH]c4c3CN(C(=O)Cc3cc(F)ccc3F)C4)cc2)CC1	6	97	98	37							
CO[C@@H](C(=O)N1Cc2n[nH]c(NC(=O)c3ccc(N4CCN(C)CC4)cc3)c2C1)c1ccccc1 [DANUSERTIB]								1			0.25
Cc1nc(CC(=O)N2Cc3[nH]nc(NC(=O)c4ccc(N5CCN(C)CC5)cc4)c3C2)cs1	23	14	53	8							
Cc1ccc(C)c(CC(=O)N2Cc3[nH]nc(NC(=O)c4ccc(N5CCN(C)CC5)cc4)c3C2)c1	34	100	99	18	2.65	> 60	1.2	2.2			
CN1CCN(c2ccc(C(=O)Nc3n[nH]c4c3CN(C(=O)Cc3cc(F)cc(F)c3F)C4)cc2)CC1	44	94	99	26	2.31	> 60	2	1.2			
Cc1cc(C)cc(CC(=O)N2Cc3[nH]nc(NC(=O)c4ccc(N5CCN(C)CC5)cc4)c3C2)c1	85	100	99	26	4.46	> 60	1.04	4.3		2.56	
CCc1cccc(CC)c1NC(=O)N1Cc2n[nH]c(NC(=O)c3ccc(N4CCN(C)CC4)cc3)c2C1 [PHA-680632]								0.18			0.06
Cc1nc(C)c(CC(=O)N2Cc3[nH]nc(NC(=O)c4ccc(N5CCN(C)CC5)cc4)c3C2)s1	13	12	35	6							
CN1CCN(c2ccc(C(=O)Nc3n[nH]c4c3CN(C(=O)Cc3c(F)cccc3F)C4)cc2)CC1	20	66	97	32							

Reference: ChEMBL document CHEMBL2346529, “The human Aurora kinase inhibitor danusertib is a lead compound for anti-trypanosomal drug discovery via target repurposing” (Eur J Med Chem, 2013)
